Converted amounts (≈) assume the structure as drawn.
Assays:
Cannabinoid receptor 1 [1] = target: T1, Cannabinoid receptor 1 (Homo sapiens, UniProt P21554); experiment: Agonist activity at human cannabinoid CB1 receptor expressed in CHO cells after 5 hrs by luciferase reporter gene assay; type: functional, cell-based
Method in brief: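 Functional agonism was tested in CHO cells doubly transfected with human CB1 and a luciferase reporter gene. Potency is reported as pEC50, the mean of three experiments.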

[2] = Aqueous solubility of the compound at phosphate buffer solution of pH 7; type: physicochemical
Method in brief: (§1)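 MSF solubility of the HCl salt was measured in citrate buffer (nominal pH 5) and in PBS (nominal pH 7.4). The final pH of each solution was recorded and reported alongside the solubility in mg/L.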

[3] = Aqueous solubility of the compound at citrate buffer of pH 4.9; type: physicochemical; method in brief: as §1
Cannabinoid receptor 1 [4] = target: T1, Cannabinoid receptor 1; experiment: Displacement of [3H]CP-55940 from human cannabinoid CB1 receptor expressed in insect Sf9 cells
Method in brief: (§2)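 Affinity at CB1 and CB2 came from radioligand competition binding with [3H]CP 55,940 and is reported as pKi.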

Cannabinoid receptor 2 = Cannabinoid receptor 2 (Homo sapiens, UniProt P34972); experiment: Displacement of [3H]CP-55940 from human cannabinoid CB2 receptor expressed in insect Sf9 cells; method in brief: as §2
[5] = Aqueous solubility of the compound at citrate buffer of pH 5; type: physicochemical
[6] = Aqueous solubility of the compound at phosphate buffer solution of pH 6.7; type: physicochemical
[7] = Elimination half life in ICR mouse at 0.5 umol/kg, iv; type: ADME, organism-based; settings: in vivo, read-out: beta t1/2 (converted)
Method in brief: (§3)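 ICR mice received a single iv dose in saline vehicle. Brain and plasma levels were measured with terminal sampling under CO2. Plasma Cmax was taken at t = 0.05 h. Brain exposure was given as Cmax, tmax and AUC over 0–1 h, plus a brain:plasma Cmax ratio from the same study.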

[8] = Cmax in ICR mouse plasma at 0.5 umol/kg, iv after 0.05 hrs; type: ADME, organism-based; parameters: dose 0.5 umol/kg, route intravenous; method in brief: as §3
[9] = Ratio of Cmax in brain to plasma in ICR mouse brain at 0.5 umol/kg, iv; type: ADME; settings: brain and plasma; method in brief: as §3
[10] = Tmax in ICR mouse brain at 0.5 umol/kg, iv; type: ADME, organism-based; method in brief: as §3
[11] = Volume of distribution at steady state in ICR mouse at 0.5 umol/kg, iv; type: ADME, organism-based; settings: in vivo, read-out: Vdss; method in brief: as §3
Mus musculus = experiment: Antinociceptive activity against Freund's complete adjuvant-induced […] pain in iv dosed mouse assessed as increase in tail flick latency by tail flick test; type: functional
[12] = Cmax in ICR mouse brain at 0.5 umol/kg, iv; type: ADME, organism-based; parameters: dose 0.5 umol/kg, route intravenous; method in brief: as §3
[13] = Clearance in ICR mouse at 0.5 umol/kg, iv; type: ADME, organism-based; settings: in vivo; method in brief: as §3
[14] = Intrinsic clearance in mouse liver microsomes; type: ADME, Microsome
Brain = experiment: AUC (0 to 1 hr) in ICR mouse brain at 0.5 umol/kg, iv; type: ADME, organism-based; parameters: dose 0.5 umol/kg, time < 1 hr, route intravenous; settings: in vivo; method in brief: as §3
[15] = AUC in ICR mouse plasma at 0.5 umol/kg, iv; type: ADME; method in brief: as §3

T1 sequence (P21554 whole entry): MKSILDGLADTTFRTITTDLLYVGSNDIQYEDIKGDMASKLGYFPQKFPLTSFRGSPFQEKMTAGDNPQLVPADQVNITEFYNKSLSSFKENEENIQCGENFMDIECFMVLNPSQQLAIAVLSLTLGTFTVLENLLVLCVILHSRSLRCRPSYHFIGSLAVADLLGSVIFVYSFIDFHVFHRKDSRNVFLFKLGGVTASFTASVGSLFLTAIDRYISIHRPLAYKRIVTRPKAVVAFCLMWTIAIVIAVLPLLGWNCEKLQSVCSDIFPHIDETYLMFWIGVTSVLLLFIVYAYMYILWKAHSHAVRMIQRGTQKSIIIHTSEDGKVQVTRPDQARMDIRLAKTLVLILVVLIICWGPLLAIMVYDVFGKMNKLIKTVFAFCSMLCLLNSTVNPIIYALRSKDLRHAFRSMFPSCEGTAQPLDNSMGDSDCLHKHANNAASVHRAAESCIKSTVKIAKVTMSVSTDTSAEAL
Cannabinoid receptor 2, sequence (P34972 whole entry): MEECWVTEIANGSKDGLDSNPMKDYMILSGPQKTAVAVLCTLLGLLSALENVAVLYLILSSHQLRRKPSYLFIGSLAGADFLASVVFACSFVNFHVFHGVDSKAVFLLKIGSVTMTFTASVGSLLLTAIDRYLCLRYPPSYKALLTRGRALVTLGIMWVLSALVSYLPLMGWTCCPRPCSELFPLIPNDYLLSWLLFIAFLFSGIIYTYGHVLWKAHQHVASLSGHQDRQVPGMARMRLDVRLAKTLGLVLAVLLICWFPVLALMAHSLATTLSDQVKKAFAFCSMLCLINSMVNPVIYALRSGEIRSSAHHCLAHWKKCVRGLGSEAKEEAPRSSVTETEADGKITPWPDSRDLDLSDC

CCN1CCN(C(=O)c2cn3c4c(cccc24)OCC3C2CCCCC2)CC1 (configuration not stated)
EC50 (Cannabinoid receptor 1 [1]): 31.6 nM

CCN1CCN(C(=O)c2cn3c4c(cccc24)CCC3C2CCCCC2)CC1 (configuration not stated)
EC50 (Cannabinoid receptor 1 [1]): 25.1 nM | solubility [2]: 114 µg/mL (≈ 300 µM) | solubility [3]: 3510 µg/mL (≈ 9250 µM)

CCN1CCN(C(=O)c2cn3c4c(cccc24)OC[C@H]3C2CCCCC2)CC1
Ki (Cannabinoid receptor 1 [4]): 12.6 nM | Ki (Cannabinoid receptor 2): 3.98 nM

CCN1CCN(C(=O)c2cn3c4c(cccc24)OC[C@@H]3C2CCCCC2)CC1
EC50 (Cannabinoid receptor 1 [1]): > 10000 nM | solubility [2]: 308 µg/mL (≈ 807 µM) | solubility [3]: > 4000 µg/mL

CCN1CCN(C(=O)c2cn(CC3CCCCC3)c3c(OC)cccc23)CC1
EC50 (Cannabinoid receptor 1 [1]): 158 nM | solubility [5]: 3400 µg/mL (≈ 8860 µM) | solubility [6]: 216 µg/mL (≈ 563 µM)

O=C(c1cn2c3c(cccc13)OC[C@H]2C1CCCCC1)N1CCNCC1
EC50 (Cannabinoid receptor 1 [1]): 3980 nM

C[C@@H]1CN(C(=O)c2cn3c4c(cccc24)OC[C@H]3C2CCCCC2)C[C@H](C)N1
EC50 (Cannabinoid receptor 1 [1]): 126 nM

CCN1[C@H](C)CN(C(=O)c2cn(CC3CCCCC3)c3c(OC)cccc23)C[C@@H]1C
EC50 (Cannabinoid receptor 1 [1]): 10 nM

COc1cccc2c(C(=O)N3C[C@@H](C)N(C)[C@@H](C)C3)cn(CC3CCCCC3)c12
EC50 (Cannabinoid receptor 1 [1]): 25.1 nM

C[C@H]1CN(C(=O)c2cn3c4c(cccc24)OC[C@H]3C2CCCCC2)CCN1C
half-life [7]: 13.8 min | Cmax [8]: 51.5 ng/mL | Kp [9]: 1.48 | Tmax [10]: 10.2 min | Ki (Cannabinoid receptor 1 [4]): 2 nM | Vd [11]: 2.6 L/kg | Ki (Cannabinoid receptor 2): 0.398 nM | ED50 (Mus musculus): 0.19 µmol/kg | Cmax [12]: 76.2 ng/g | clearance [13]: 134 mL/min/kg | microsomal CLint [14]: > 180 µL/min/mg | AUC (Brain): 44.6 ng·h/g | AUC [15]: 23.7 ng·h/mL

C[C@H]1CN(C(=O)c2cn3c4c(cccc24)OC[C@H]3C2CCCCC2)CCN1
EC50 (Cannabinoid receptor 1 [1]): 501 nM

C[C@@H]1CN(C)C[C@H](C)N1C(=O)c1cn2c3c(cccc13)OC[C@H]2C1CCCCC1
EC50 (Cannabinoid receptor 1 [1]): 63.1 nM

C[C@@H]1CNC[C@H](C)N1C(=O)c1cn2c3c(cccc13)OC[C@H]2C1CCCCC1
EC50 (Cannabinoid receptor 1 [1]): 794 nM

Reference: ChEMBL document CHEMBL1208772, “Design, synthesis, and structure-activity relationship study of conformationally constrained analogs of indole-3-carboxamides as novel CB1 cannabinoid receptor agonists” (Bioorg Med Chem Lett, 2010)
